# From PubChem BioAssay
# CRFBP-R2 block – antagonists of CRF-BP/CRF-R2 complex, primary screen, cell-based, HEK293, calcium dye fluorescence, uHTS; inhibition, % at 11.8 µM; CRF-induced calcium fluorescence; hit rate 0.59% among 350,000;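 active = inhibition of the ligand-induced calcium signal above about 50% at the single tested concentration, limit read from the data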
# CRFBP-R2 agonist – agonists of CRF-BP/CRF-R2 complex, primary screen, cell-based, HEK293, calcium dye fluorescence, uHTS; calcium dye fluorescence (FLIPR); percent of saturating CRF peptide response; CRF-binding protein / CRF receptor 2 complex (human); activation, % at 13.2 µM; hit rate 0.46% among 350,000; AID 588473, 2011;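 active = activation of at least 50%, plus an integration ratio under a set limit after plate pattern correction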;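 also: plate controls were neutral control wells without compound for no effect and CRF at EC100 for full effect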
# TRPML3 agonist – human TRPML3 channel agonists, primary screen, cell-based, HEK293 TRPML3-YFP, Fluo-8 calcium fluorescence, 3 µM; Mucolipin-3 (Homo sapiens), Q8TDD5; 100% = the carbachol control signal; activation, % at 3 µM; hit rate 0.29% among 220,000;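 active = activation above its plate's cutoff, the mean activation of the plate's test wells plus 3 SD, cut at about 12% in these data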;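 also: 0% = DMSO only wells and 100% = carbachol wells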
# Target sequence (Q8TDD5 whole entry, looked up): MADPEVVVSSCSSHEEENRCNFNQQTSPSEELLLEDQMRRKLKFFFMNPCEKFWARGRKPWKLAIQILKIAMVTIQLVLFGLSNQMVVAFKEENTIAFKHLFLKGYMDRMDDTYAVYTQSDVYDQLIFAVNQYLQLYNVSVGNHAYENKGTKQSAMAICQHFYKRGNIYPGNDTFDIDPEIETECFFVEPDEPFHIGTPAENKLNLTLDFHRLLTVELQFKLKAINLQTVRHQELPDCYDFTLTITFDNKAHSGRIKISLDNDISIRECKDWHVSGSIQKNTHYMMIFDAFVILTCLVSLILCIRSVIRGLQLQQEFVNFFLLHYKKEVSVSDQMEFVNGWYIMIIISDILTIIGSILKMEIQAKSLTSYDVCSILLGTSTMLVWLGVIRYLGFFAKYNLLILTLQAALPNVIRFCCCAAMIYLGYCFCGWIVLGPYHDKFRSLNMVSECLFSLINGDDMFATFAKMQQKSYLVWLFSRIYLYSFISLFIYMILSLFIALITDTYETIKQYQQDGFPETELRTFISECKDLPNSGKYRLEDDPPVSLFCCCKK
#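 Material: HEK293 cells stably carrying human TRPML3-YFP; compound dosing: single dose, 3 µM final nominal compound, 0.3% DMSO final; incubation: 1-h 37 °C dye load, 5-s basal, 120-s post-compound reads; technique: Fluo-8 intracellular calcium fluorescence, excitation 470-495 nm, emission 515-575 nm; read-out basis: percent activation from peak-to-basal fluorescence ratio, scaled between DMSO and carbachol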
# IMP-1 inh – IMP-1 metallo-beta-lactamase inhibitors, primary screen, biochemical, epi-absorbance readout, Pseudomonas aeruginosa enzyme | metallo-beta-lactamase IMP-1 (Pseudomonas aeruginosa) | inhibition, % at 5.6 µM | hit rate 0.45% among 290,000 | purified IMP-1, nitrocefin hydrolysis, epi-absorbance fluorescence;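 active = inhibition above the mean plus 3 SD of all compounds in the same screening run, cut at about 4.5% in these data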;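 also: 0% = IMP-1 with DMSO and 100% = DMSO wells lacking enzyme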
#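 assay system = purified recombinant IMP-1 metallo-beta-lactamase enzyme | schedule = 15 min preincubation plus 25 min reaction at 25 °C | signal = Epi-absorbance fluorescence, 480 nm excitation, 530 nm emission | read-out basis = percent inhibition from optical density relative to buffer-blank wells | controls = IMP-1 with DMSO as 0%, enzyme-free DMSO as 100%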
# TRPN1 ag – zebrafish TRPN1 channel agonists, primary screen, cell-based, HEK293, calcium fluorescence; transient receptor potential cation channel N1 (TRPN1/NompC), Danio rerio; HEK293 zebrafish TRPN1-YFP, Fluo-8 calcium fluorescence; 100% = response to 87 µM carbachol; activation, % at 3 µM; hit rate 0.18% among 220,000;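 active = activation above its plate's cutoff, the mean activation of test wells on that plate plus 3 SD, cut at about 19% in these data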;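 also: 0% = DMSO alone and 100% = 87 µM carbachol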
#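 Control set: carbachol 87 µM as high control, DMSO as low control; system: HEK293 stable line with zebrafish TRPN1-YFP; read-out: % activation versus carbachol response; detection: intracellular calcium fluorescence with Fluo-8; doses: single test compound dose, 3 µM nominal, 0.3% DMSO; schedule: dye 1 h 37 °C plus 30 min RT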
# VIM-2 inhibitor – VIM-2 metallo-beta-lactamase inhibitors, primary screen, biochemical, epi-absorbance readout, Pseudomonas aeruginosa enzyme | purified VIM-2, nitrocefin hydrolysis, epi-absorbance fluorescence | inhibition, % at 5.6 µM | hit rate 0.89% among 290,000;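 active = inhibition above the mean of all tested compounds plus 3 SD, cutoff set per screening run, cut at about 7.5% in these data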;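 also: red hydrolysis product quenches plate fluorescence so inhibitors raise well fluorescence; 0% = enzyme with DMSO and 100% = DMSO without enzyme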
# Starred values were filed as active, the others as inactive; / = no result given. Only some compounds are listed: those with a hit (about 2.1% of all), similar ones and a draw of the others.
SMILES,CRFBP-R2 block,CRFBP-R2 agonist,TRPML3 agonist,IMP-1 inh,TRPN1 ag,VIM-2 inhibitor
CCS(=O)(=O)Nc1cccc(-c2ccc3nnc(-c4cccnc4)n3n2)c1,-1,-3,/,-2,/,8.9*
COc1ccc(/C=C/c2nc(S(=O)(=O)c3ccccc3)c(NCCCN(C)C)o2)cc1OC,-9,1,/,-4,/,8.8*
CN1CCN(c2ccc(C(=O)c3ccccc3)cc2[N+](=O)[O-])CC1,8,0,1,-2,0,8.3*
CC(=O)c1ccc(Nc2cc(C)nc3c(C)cc(C)cc23)cc1,15,0,-1,-3,0,8.0*
CN(C)C=Nc1c(Br)cc(Br)c2nonc12,-66,109*,8,3,8,6
CC(Oc1cc2oc(=O)c3c(c2cc1Cl)CCC3)C(=O)NCCCN1CCCC1=O (stereo not drawn),-4,0,/,-5,/,9.1*
CN1C=CC(C(C(N)=O)c2ccccc2)c2ccccc21 (stereo not drawn),4,38,/,/,/,/
COC(CN1C(=O)C(=O)/C(=C(/O)c2ccccc2)C1c1ccccn1)OC (stereo not drawn),8,-1,0,-3,0,9.6*
CC(C)(C)OC(=O)C[C@@H]1C/C=C\C[C@H](CC(=O)N[C@H](CO)Cc2ccccc2)C(=O)N[C@H](C(C)(C)C)COC1=O,12,-4,/,/,/,/
Cn1c2ccccc2c(=O)c2c(=O)n(Cc3ccco3)c(-c3ccc(Cl)cc3Cl)nc21,/,/,-2,0,-3,1
O=C(Nc1nn[nH]n1)C12CC3CC(CC(C3)C1)C2,-10,0,1,-1,0,9.0*
Cc1cccc(/C(N)=N/OC(=O)COc2ccc(Cl)cc2)c1,2,0,-1,0,-1,1
Cc1c(CCO)sc[n+]1CC(=O)OCCC12CC3CC(CC(C3)C1)C2,5,0,0,0,0,-1
O=C(CCc1ccccc1)NNC(=S)NC(=O)c1ccccc1,20,80*,1,-3,-1,-3
CCN(CC(=O)Nc1c(F)cccc1F)C(=O)c1csc2c1CCCC2,1,-1,/,/,/,/
CCc1nn(CC(=O)NCCCN2CCOCC2)c(=O)c2cc3sccc3n12,-4,1,/,-1,/,4
COc1ccc(-c2cccc(NS(=O)(=O)c3ccc([N+](=O)[O-])cc3)c2)nn1,5,1,/,/,/,/
COc1ccc(Nc2c3c(nc4ccc(C)cc24)CCC3)cc1,-8,-5,/,-3,/,9.1*
Cn1c(C(=O)NCCN2CCN(Cc3ccccc3)CC2)cc2c(=O)n(C)c3ccccc3c21,0,0,/,/,/,/
COc1ccc(N=Cc2sc(O)c3ccccc23)cc1,-320,271*,28*,8.3*,33*,2
COc1ccccc1N1CCN(c2ccc3c(c2)S(=O)(=O)c2cccc(C(=O)NCc4ccc(F)cc4)c2C3=O)CC1,5,0,/,/,/,/
CCCCCC(=O)N(O)C1CC(=O)N(c2ccccc2)C1=O (stereo not drawn),-14,1,-1,1,-1,8.1*
CC(C)CCNC(=O)NC(=O)COc1ccccc1C#N,-5,0,0,5.4*,0,-1
Cn1c2ccccc2c2nnc(SCC(=O)Nc3cccc(C(=O)O)c3)nc21,6,1,/,-2,/,5
OCCN1CCOCCOc2ccccc2OCCOCC1,8,-2,/,0,/,1
SMILES,CRFBP-R2 block,CRFBP-R2 agonist,TRPML3 agonist,IMP-1 inh,TRPN1 ag,VIM-2 inhibitor
O=C(O)c1nn(Cc2csc(-c3ccccc3)n2)c(=O)c2ccccc12,-8,2,/,0,/,1
Cc1ccc(C(=O)Nc2ccccc2SCC2CSc3nc4ccccc4c(=O)n32)cc1 (stereo not drawn),12,1,0,-3,-1,-3
Cc1cc2oc(=O)cc(-c3ccccc3)c2c(C)c1-c1ccc(O)cc1,50*,0,/,/,/,/
Cc1csc2nc3ccccc3c(=O)n12,-6,0,0,0,1,7.8*
CCn1c2ccccc2c2cc(NC(=O)COC(=O)c3ccc(NC(=O)CC#N)cc3)ccc21,-2,2,/,/,/,/
CCN(CC)c1ccc2cc(-c3nc(-c4cc5ccccc5oc4=O)cs3)c(=O)oc2c1,-129,195*,/,/,/,/
Cc1ccc(S(=O)(=O)ON2C(=O)c3ccccc3C2=O)c(C)c1,63*,2,1,-2,1,-1
COc1ccc(CN(C)C[C@@H]2OCCCC[C@H](C)Oc3ccc(NC(=O)Nc4ccc(F)cc4)cc3C(=O)N([C@H](C)CO)C[C@H]2C)cc1,-3,0,/,/,/,/
Cc1cccn2c(=O)c(/C=C3\SC(=S)NC3=O)c(NCCCN3CCOCC3)nc12,-46,40,8,-1,13,3
COC(=O)c1cc(NS(=O)(=O)c2ccc(C(C)C)cc2)ccc1N1CCOCC1,-20,-3,-1,0,-3,0
COc1ccc(-c2nc3c(c(=O)c4ccccc4n3C)c(=O)n2Cc2ccccc2)cc1,-37,53*,0,-1,0,0
O=[N+]([O-])c1cccc(-c2n[nH]c(=S)n2-c2ccccc2)c1,10,-2,0,-3,-1,-1
CCCN1Cc2cccc(C(=O)Nc3ccc(CN4CCCC4)cc3)c2C1=O,-42,16,0,-2,1,12*
O=[N+]([O-])c1ccc(N/N=C/c2c[nH]c3ccccc23)cc1,-226,180*,9,-3,10,-3
CCCOC(=O)c1cc(=O)[nH]c2ccccc12,1,-1,0,4.5*,-2,0
COc1ccccc1-c1c(C)nn2c(N3CCCCCC3)cc(C)nc12,30,-2,1,-4,0,-3
CCOC(=O)N1CCC(N2CCCC(C(=O)c3cccc(OC)c3)C2)CC1 (stereo not drawn),10,3,0,-1,2,0
O=[n+]1c2c(n([O-])c3cc(F)c(N4CCCC4)cc31)CCC2,-35,47,6,1,3,1
NCCCNC(=O)Cn1c(=O)c2c3c(sc2n(Cc2ccccc2)c1=O)CCCC3,-4,-1,/,-2,/,5
O=C(c1cc2cc(Cl)ccc2[nH]1)N1CCN(c2ccccn2)CC1,-16,2,/,-3,/,-1
COC(=O)c1c(NC(=O)CN2CCC3(O)CCCCC3C2c2ccc(OC)cc2OC)sc(C)c1C (stereo not drawn),6,2,-1,4,0,1
COC(=O)C(Cc1c[nH]c2ccccc12)NC(=O)c1cccc(S(=O)(=O)N2CCCCC2)c1 (stereo not drawn),0,-2,/,/,/,/
COc1ccc(C2=CC(c3ccco3)n3ncnc3N2)cc1 (stereo not drawn),-144,170*,1,-1,1,4
NS(=O)(=O)c1ccc(CCNC(=O)c2ccc3c(=O)n4c(nc3c2)CCCCC4)cc1,-4,-1,/,/,/,/
